Consider five compounds from ChEMBL document CHEMBL3525966, “Compartmental and enzyme kinetic modeling to elucidate the biotransformation pathway of a centrally acting antitrypanosomal prodrug” (Drug Metab Dispos, 2013).

As usually defined, the Vmax is the rate approached at saturating substrate.

The nature of data set [1]: Drug metabolism in sandwich-cultured human hepatocytes treated with 10 uM DB868 after 4 hrs of incubation by HPLC-MS/MS analysis. Format: ADME, cell-based, Hepatocyte. Summed up: (§1)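 Sandwich-cultured hepatocytes were used on day 5 (human) or day 4 (rat) and rinsed with warm phenol-red-free DMEM. They were then exposed to 10 µM DB868 (0.1–0.2% DMSO) at 37°C. Medium and methanol/water cell lysates were collected at 0.5, 2, 4 and 24 h. Analytes were quantified by HPLC/MS/MS with deuterated internal standards; protein by Bradford. Replicates: 6 (human) or 4 (rat).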

The target of data set [2] is T1, Cytochrome P450 1A2 (Homo sapiens, UniProt P05177).
T1 sequence (P05177 whole entry): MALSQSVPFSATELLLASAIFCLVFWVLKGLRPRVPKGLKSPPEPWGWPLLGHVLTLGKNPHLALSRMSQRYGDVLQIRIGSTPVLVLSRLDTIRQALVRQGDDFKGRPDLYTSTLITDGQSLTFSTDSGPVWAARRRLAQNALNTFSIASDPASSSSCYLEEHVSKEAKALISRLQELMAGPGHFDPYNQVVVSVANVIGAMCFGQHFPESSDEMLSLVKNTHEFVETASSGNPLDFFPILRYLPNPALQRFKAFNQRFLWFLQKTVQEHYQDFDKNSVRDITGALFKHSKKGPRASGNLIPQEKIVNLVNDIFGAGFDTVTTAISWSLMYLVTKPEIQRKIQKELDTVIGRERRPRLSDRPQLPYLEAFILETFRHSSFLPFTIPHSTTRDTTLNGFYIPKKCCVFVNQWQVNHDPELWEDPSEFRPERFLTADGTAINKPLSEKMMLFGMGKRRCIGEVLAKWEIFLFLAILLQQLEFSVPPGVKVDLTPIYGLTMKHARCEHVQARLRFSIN
In words: Activity at human recombinant CYP1A2-mediated drug metabolism treated with 5 uM DB868 after 180 mins incubation by HPLC-UV chromatography. Format: ADME. To be noted: recombinant enzyme, 15 min, in the assay text read “15 mins” for “180 mins”. The method in brief:
(§2)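 Insect-cell-expressed human or rat P450 (with NADPH-P450 reductase, some also with cytochrome b5) at 0.1 pmol/µL in 100 mM potassium phosphate pH 7.4 with 10 mM MgCl2. DB868 (for M1) or M1 (for M2) was added at 5 µM (0.5% DMSO) and started with 2 mM NADPH. Stopped after 15 min with ice-cold acetonitrile, then HPLC-UV. Duplicate incubations.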

Data set [3] in a line: Drug metabolism in sandwich-cultured human hepatocytes treated with 10 uM DB868 after 24 hrs of incubation by HPLC-MS/MS analysis. It is filed as ADME, cell-based, Hepatocyte. The method in brief: as §1
The subject of data set [4] is Liver microsome. The data set can be described thus: Prodrug conversion in human liver microsomes assessed as elution time treated with 10 uM DB868 after 180 mins incubation by HPLC-UV chromatography. The conditions noted are these: 3 h. It is filed as ADME. Summed up:
(§3)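 HLM or RLM (0.5 mg/mL) were incubated in triplicate in 100 mM phosphate pH 7.4 with 10 mM MgCl2 and an NADPH-regenerating system (1 mM NADP+, glucose 6-phosphate, G6PDH). DB868 was 10 µM. Sampled up to 180 min. Prodrug and metabolites were measured by HPLC-UV at 359 nm and expressed relative to initial prodrug; DB829 LLOQ 50 nM.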
(In general: Liver microsomes are a subcellular fraction often used to study metabolism.)

Data set [5] relates to Liver microsome. The data set can be described thus: Prodrug conversion in rat liver microsomes assessed as elution time treated with 10 uM DB868 after 180 mins incubation by HPLC-UV chromatography. It is filed as ADME. The conditions noted are these: 3 h. The method in brief:
as §3

Data set [6] has as its target T2, Cytochrome P450 1A2 (Rattus norvegicus, UniProt P04799).
T2 sequence (P04799 whole entry): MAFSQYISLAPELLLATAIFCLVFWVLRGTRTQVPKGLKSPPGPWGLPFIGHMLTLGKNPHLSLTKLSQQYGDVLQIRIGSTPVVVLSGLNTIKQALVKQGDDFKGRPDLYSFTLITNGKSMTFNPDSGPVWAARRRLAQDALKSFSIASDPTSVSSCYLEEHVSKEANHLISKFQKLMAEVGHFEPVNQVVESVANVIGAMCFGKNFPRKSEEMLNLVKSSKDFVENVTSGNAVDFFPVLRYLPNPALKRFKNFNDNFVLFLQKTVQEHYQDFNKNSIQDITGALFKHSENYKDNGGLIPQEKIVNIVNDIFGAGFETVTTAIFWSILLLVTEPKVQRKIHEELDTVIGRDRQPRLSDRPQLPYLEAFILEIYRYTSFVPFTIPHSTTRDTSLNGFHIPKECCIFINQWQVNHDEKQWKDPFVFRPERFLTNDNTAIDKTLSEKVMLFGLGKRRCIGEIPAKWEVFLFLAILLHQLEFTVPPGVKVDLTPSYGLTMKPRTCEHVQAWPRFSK
In words: Drug metabolism in rat recombinant CYP1A2 treated with at 5 uM DB868 after 180 mins incubation by HPLC-UV chromatography. It is filed as ADME. To be noted: recombinant enzyme, 15 min, in the assay text read “15 mins” for “180 mins”. The method in brief: as §2

In data set [7] the target is T3, Cytochrome P450 3A4 (Homo sapiens, UniProt P08684). In words: Activity at human recombinant CYP3A4-mediated drug metabolism treated with 5 uM DB868 after 180 mins incubation by HPLC-UV chromatography. The conditions noted are these: recombinant enzyme, 15 min, in the assay text read “15 mins” for “180 mins”. It is filed as ADME. The method in brief: as §2
Data set [8] has as its system Liver microsome. In words: Drug metabolism in human liver microsomes assessed as (3Z,3'Z)-6,6'-(furan-2,5-diyl)bis(N'-hydroxynicotinimidamide) formation measured by HPLC-MS/MS analysis. It is filed as ADME. The method in brief: (§4)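 M2 formation kinetics: HLM (0.5 mg/mL) with M1 at 0.1–25 µM in phosphate pH 7.4 with MgCl2, started with 2 mM NADPH. Run 5 min in triplicate under initial-rate conditions. Quantified by HPLC/MS/MS and fitted to the Hill equation (S50, Vmax, n).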

For data set [9], the target named is T3, Cytochrome P450 3A4. In words: Drug metabolism in human recombinant CYP3A4 treated with at 5 uM DB868 after 15 mins incubation by HPLC-UV chromatography. To be noted: recombinant enzyme.
For data set [10], the system named is Liver microsome. The data set can be described thus: Drug metabolism in human liver microsomes assessed as (3Z,3'Z)-6,6'-(furan-2,5-diyl)bis(N'-hydroxynicotinimidamide) formation measured per mg of protein by HPLC-MS/MS analysis. It is filed as ADME. The method in brief:
as §4

The target of a further data set is T4, Cytochrome P450 4F1 (Rattus norvegicus, UniProt P33274).
T4 sequence (P33274 whole entry): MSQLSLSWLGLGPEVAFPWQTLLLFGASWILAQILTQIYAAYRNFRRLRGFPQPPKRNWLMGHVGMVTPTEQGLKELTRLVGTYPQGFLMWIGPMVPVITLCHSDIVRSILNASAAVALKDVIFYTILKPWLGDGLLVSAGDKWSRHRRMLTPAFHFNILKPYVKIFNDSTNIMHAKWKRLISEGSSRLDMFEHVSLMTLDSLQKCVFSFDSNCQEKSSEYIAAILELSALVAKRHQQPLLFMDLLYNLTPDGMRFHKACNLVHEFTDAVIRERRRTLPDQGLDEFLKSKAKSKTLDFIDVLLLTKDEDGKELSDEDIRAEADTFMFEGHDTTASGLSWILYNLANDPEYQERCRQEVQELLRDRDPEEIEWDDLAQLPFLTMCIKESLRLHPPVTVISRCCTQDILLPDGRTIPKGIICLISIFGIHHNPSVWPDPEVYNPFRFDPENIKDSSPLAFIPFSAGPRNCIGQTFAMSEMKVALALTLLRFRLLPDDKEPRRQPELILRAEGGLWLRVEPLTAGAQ
In words: Drug metabolism in rat recombinant […] treated with at 5 uM DB868 after 180 mins incubation by HPLC-UV chromatography. It is filed as ADME. The conditions noted are these: recombinant enzyme, 3 h.

Data set [11] can be described thus: Drug metabolism in sandwich-cultured rat hepatocytes treated with 10 uM DB868 after 4 hrs of incubation by HPLC-MS/MS analysis. It is filed as ADME, cell-based, Hepatocyte. Summed up:
as §1

The next data set has as its target T5, Cytochrome P450 4F2 (Homo sapiens, UniProt P78329).
T5 sequence (P78329 whole entry): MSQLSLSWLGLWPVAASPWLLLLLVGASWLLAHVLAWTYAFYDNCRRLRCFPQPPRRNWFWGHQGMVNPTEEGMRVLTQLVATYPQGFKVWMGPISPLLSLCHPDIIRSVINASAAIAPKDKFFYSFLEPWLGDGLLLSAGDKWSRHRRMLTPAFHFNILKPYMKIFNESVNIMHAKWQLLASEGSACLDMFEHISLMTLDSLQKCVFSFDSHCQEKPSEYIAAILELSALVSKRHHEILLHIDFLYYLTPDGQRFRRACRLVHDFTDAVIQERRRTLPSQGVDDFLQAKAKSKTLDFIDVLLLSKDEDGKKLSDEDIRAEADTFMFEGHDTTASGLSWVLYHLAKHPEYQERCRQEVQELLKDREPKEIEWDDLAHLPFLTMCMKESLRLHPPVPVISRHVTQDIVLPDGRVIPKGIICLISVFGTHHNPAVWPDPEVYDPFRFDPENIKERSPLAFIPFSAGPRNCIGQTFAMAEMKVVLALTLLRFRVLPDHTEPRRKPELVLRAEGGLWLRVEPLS
The data set can be described thus: Activity at human recombinant CYP4F2-mediated drug metabolism treated with 5 uM DB868 […] by HPLC-UV chromatography. Format: ADME. The conditions noted are these: recombinant enzyme, 3 h.

Data set [12] in a line: Drug metabolism in sandwich-cultured rat hepatocytes treated with 10 uM DB868 after 24 hrs of incubation by HPLC-MS/MS analysis. Format: ADME, cell-based, Hepatocyte. Summed up:
as §1

Data set [13] is described as follows: Ratio of drug metabolism in sandwich-cultured human hepatocytes to drug metabolism in sandwich-cultured rat hepatocytes treated with 10 uM DB868 after 24 hrs of incubation by HPLC-MS/MS analysis.
The test system of data set [14] is Liver microsome. In words: Prodrug conversion in rat liver microsomes treated with 10 uM DB868 after 180 mins incubation by HPLC-UV chromatography. Format: ADME. To be noted: 3 h. The method in brief:
as §3

For data set [15], the system named is Liver microsome. In words: Drug level in human liver microsomes treated with 10 uM DB868 prodrug after 180 mins incubation by HPLC-UV chromatography relative to initial prodrug concentration. It is filed as ADME. To be noted: 3 h. The method in brief: as §3

T3 sequence (P08684 whole entry): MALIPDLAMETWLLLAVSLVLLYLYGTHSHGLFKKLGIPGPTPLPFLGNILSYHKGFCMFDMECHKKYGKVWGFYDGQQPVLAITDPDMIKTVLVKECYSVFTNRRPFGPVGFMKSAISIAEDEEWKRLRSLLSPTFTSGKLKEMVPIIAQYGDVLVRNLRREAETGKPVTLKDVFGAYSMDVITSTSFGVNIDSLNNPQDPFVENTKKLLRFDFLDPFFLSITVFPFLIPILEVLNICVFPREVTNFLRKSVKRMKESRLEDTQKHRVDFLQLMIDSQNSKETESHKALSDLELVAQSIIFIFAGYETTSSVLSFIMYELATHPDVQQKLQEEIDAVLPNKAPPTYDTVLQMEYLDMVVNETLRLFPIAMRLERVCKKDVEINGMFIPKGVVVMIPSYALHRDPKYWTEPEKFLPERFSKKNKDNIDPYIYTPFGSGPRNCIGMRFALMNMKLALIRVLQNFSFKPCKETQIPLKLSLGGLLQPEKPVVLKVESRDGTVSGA

Consider `N=C(NO)c1ccc(-c2ccc(-c3ccc(C(=N)NO)cn3)o2)nc1`, for which the Drug metabolism entry (in data set [1]; on Cytochrome P450 1A2 [2]; in [3]; on Cytochrome P450 1A2 [6]) was “metabolite_detected” each time. The Retention_time with Liver microsome [4] and with Liver microsome [5] was 10.5 min throughout.
`CO/N=C(/N)c1ccc(-c2ccc(-c3ccc(/C(N)=N/O)cn3)o2)nc1`: the Drug metabolism result (at Cytochrome P450 3A4 [7]; in [1]; on Cytochrome P450 1A2 [2]; on Cytochrome P450 3A4 [9]; at Cytochrome P450 4F1; in data set [11]) was “metabolite_detected” each time. In addition, the Drug metabolism result on Cytochrome P450 1A2 [6] and on Cytochrome P450 4F2 was “metabolite_detected” throughout. Besides, the S50 with Liver microsome [8] amounted to 18 µM. In addition, in the data set with Liver microsome [10], the Vmax is 180 pmol/min. For the same compound, the Retention_time in the data set with Liver microsome [4] and in the data set on Liver microsome [5] was 14.5 min in each case.
Consider `Cl.N=C(N)c1ccc(-c2ccc(-c3ccc(C(=N)N)cn3)o2)nc1`, for which the Drug metabolism entry in data set [12] is “metabolite_detected”; in [3] it was “metabolite_detected”; in the data set with Liver microsome [14], “metabolite_not_detected”; in the data set with Liver microsome [15], “metabolite_detected”. The Ratio in [13] was 7800. Also, the Retention_time in the data set with Liver microsome [4] is listed as 5.8 min.
Take `CO/N=C(\N)c1ccc(-c2ccc(-c3ccc(C(=N)N)cn3)o2)nc1`: the Drug metabolism entry in [1], in data set [12], in data set [3] and in data set [11] was “metabolite_detected” throughout. Moreover, the Retention_time in the data set on Liver microsome [4] and in the data set on Liver microsome [5] was 12.3 min throughout.
With `N=C(N)c1ccc(-c2ccc(-c3ccc(/C(N)=N/O)cn3)o2)nc1`, the Retention_time in the data set with Liver microsome [4] and with Liver microsome [5] was 8.3 min throughout.
